In ChEMBL document CHEMBL4219021, “Discovery of a Small-Molecule Degrader of Bromodomain and Extra-Terminal (BET) Proteins with Picomolar Cellular Potencies and Capable of Achieving Tumor Regression” (J Med Chem, 2018) one finds Drug metabolism and Activity data, which are given here for one compound.

Structures are written as SMILES. Active and inactive are the calls of the source. The calls are words filed in the database; no cut-off is given here.

Series [1] in a line: Drug metabolism in mouse liver microsomes assessed as 4-(3-cyclopropyl-1H-pyrazol-5-ylamino)-7-(3,5-dimethylisoxazol-4-yl)-N-(5-(2-(2,6-dioxopiperidin-3-yl)-1-oxoisoindolin-4-yl)pentyl)-6-methoxy-9H-pyrimido[4,5-b]indole-2-carboxamide formation at 10 uM after 20 to 40 mins in presence of beta-NADPH […]. The series is classed as ADME, microsome.
The subject of series [2] is Mus musculus. Briefly: In vivo induction of cereblon/cullin 4A-mediated BET degradation in tumor of SCID mouse xenografted with human RS4:11 cells assessed as downregulation of c-Myc level at 5 mg/kg, iv administered as single dose measured up to 6 hrs by Western blot method. The series is classed as functional, organism-based. Put shortly:
(§1)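 SCID mice bearing subcutaneous RS4;11 tumors received a single 5 mg/kg iv dose. Sacrificed at 1, 3, 6 and 24 h, with vehicle controls at 6 h, two mice per time point. Tumors ground in liquid nitrogen and lysed in CHAPS buffer, then immunoblotted for BRD2/3/4, c-Myc, PARP/cleaved PARP and caspase-3/cleaved caspase-3. Actin served as loading control.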
On the technique in general: A xenograft is tissue or cells of one species grown in another, often human tumour cells in immunodeficient mice.

Series [3] concerns Mus musculus. Briefly: Toxicity in SCID mouse xenografted with human RS4:11 cells assessed as body weight loss at 5 mg/kg, iv […] administered every other day three times per week for 3 weeks. The format is organism-based. The settings on record: in vivo, 504 h. The procedure, abridged:
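SCID mice carried subcutaneous dorsal RS4;11 xenografts (5 × 10⁶ cells in 50% Matrigel). Once tumors reached ∼100 mm³, mice were randomized to treatment or vehicle. Dosing was 5 mg/kg iv every other day, three times weekly, for 3 weeks. Animals were checked daily for toxicity and weighed 2–3 times weekly during treatment, then at least weekly afterward.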

The test system of series [4] is RS4-11. Put plainly: Antitumor activity against human RS4:11 cells xenografted in SCID mouse assessed as tumor growth regression at 5 mg/kg, iv […] administered every other day three times per week for 3 weeks relative to control. The series is classed as functional. Put shortly: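 SCID mice given 5×10⁶ RS4;11 cells in 50% Matrigel subcutaneously on the dorsal side, one tumor per mouse. Randomized at ~100 mm³, then dosed 5 mg/kg iv every other day, three times a week for 3 weeks. Tumors measured by caliper 2–3 times/week, V = LW²/2. Body weight recorded 2–3 times/week and daily toxicity checks made.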

Series [5] in a line: Drug metabolism in mouse liver microsomes assessed as metabolite m3 formation at 10 uM after 20 to 40 mins in presence of beta-NADPH […]. The format is ADME, microsome.
Series [6] concerns RS4-11. Briefly: Induction of apoptosis in human RS4:11 cells at 3 to 10 nM after 24 hrs by Annexin-V/propidium iodide staining based flow cytometry. The series is classed as functional, cell-based. Put shortly:
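RS4;11 or MOLM-13 cells treated with compound for 24 h, then analyzed by flow cytometry. Cell cycle read by propidium iodide staining and apoptosis by annexin V/propidium iodide staining.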
Background: A flow cytometer gives signals particle by particle.

The subject of series [7] is Mus musculus. Put plainly: In vivo induction of cereblon/cullin 4A-mediated BRD4 degradation in tumor of SCID mouse xenografted with human RS4:11 cells at 5 mg/kg, iv administered as single dose measured after 24 hrs by Western blot method. The format is functional, organism-based. The procedure, abridged:
as §1

In series [8] the target is Protein cereblon/Bromodomain-containing protein 2/Cullin-4A (Homo sapiens) (UniProt P25440+Q96SW2+Q13619). Put plainly: Induction of cereblon/cullin 4A-mediated BRD2 degradation in human RS4:11 cells at 1 nM after 3 hrs in presence of proteosome inhibitor MG-132 by Western blot method. The series is classed as cell-based.
Chain of Protein cereblon/Bromodomain-containing protein 2/Cullin-4A (Homo sapiens) (P25440 whole entry, looked up): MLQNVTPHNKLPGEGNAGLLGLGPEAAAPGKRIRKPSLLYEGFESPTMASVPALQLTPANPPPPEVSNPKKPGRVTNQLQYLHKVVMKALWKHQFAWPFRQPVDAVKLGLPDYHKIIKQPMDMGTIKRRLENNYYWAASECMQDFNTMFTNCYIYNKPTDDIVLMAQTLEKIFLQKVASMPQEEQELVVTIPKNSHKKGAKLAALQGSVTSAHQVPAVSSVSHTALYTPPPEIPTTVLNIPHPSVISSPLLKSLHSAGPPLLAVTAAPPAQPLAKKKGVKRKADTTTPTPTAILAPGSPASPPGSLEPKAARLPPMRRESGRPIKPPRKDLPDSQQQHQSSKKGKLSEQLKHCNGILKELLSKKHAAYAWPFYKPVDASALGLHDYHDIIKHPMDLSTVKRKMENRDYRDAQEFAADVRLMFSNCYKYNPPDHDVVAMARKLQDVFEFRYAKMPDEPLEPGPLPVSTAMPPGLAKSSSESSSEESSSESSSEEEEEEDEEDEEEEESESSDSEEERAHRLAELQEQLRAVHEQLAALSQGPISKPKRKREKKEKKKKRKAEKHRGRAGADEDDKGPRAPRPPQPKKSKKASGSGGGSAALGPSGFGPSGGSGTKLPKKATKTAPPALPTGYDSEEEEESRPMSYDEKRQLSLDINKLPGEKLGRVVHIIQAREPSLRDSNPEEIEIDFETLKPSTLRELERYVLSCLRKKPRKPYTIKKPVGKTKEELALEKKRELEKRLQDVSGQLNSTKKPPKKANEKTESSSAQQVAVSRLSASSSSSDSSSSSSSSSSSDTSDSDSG
Chain of Protein cereblon/Bromodomain-containing protein 2/Cullin-4A (Homo sapiens) (Q13619 whole entry, looked up): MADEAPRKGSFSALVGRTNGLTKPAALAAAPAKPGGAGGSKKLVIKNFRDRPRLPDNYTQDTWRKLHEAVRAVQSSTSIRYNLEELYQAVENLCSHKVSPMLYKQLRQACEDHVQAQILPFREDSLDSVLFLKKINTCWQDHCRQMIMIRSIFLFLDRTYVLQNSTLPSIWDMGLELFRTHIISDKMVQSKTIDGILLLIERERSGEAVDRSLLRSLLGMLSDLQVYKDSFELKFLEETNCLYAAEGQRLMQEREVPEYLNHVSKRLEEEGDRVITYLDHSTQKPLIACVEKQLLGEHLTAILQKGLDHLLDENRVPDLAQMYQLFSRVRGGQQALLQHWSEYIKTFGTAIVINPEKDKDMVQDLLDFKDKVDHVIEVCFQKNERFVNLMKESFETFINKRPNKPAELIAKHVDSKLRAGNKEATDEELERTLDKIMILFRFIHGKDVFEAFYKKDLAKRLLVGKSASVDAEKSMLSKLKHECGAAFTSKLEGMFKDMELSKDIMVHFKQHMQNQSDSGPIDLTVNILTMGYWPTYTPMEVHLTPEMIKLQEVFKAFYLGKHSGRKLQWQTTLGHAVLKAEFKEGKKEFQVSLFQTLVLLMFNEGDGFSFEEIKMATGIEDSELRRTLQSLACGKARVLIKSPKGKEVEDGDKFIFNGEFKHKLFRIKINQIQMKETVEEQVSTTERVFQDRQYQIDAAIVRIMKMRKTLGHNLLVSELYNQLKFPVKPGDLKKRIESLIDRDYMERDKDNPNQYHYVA
Chain of Protein cereblon/Bromodomain-containing protein 2/Cullin-4A (Homo sapiens) (Q96SW2 whole entry, looked up): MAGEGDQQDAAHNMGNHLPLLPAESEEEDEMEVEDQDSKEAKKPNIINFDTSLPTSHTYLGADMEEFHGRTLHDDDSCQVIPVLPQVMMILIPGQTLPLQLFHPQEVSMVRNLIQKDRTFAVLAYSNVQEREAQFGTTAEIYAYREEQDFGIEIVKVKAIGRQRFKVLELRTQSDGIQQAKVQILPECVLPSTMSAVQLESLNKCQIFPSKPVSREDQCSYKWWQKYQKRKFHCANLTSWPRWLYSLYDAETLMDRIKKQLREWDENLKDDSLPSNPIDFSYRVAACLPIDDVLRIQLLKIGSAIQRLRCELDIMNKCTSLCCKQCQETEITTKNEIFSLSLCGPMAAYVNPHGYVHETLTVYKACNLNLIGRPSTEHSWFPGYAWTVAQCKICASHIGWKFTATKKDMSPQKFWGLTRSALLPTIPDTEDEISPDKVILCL
Series [9] deals with Protein cereblon/Bromodomain-containing protein 4/Cullin-4A (Homo sapiens) (UniProt O60885+Q96SW2+Q13619). Briefly: Induction of cereblon/cullin 4A-mediated BRD4 degradation in human RS4:11 cells after 3 hrs by Western blot method. The series is classed as cell-based. Put shortly: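 Western blot of RS4;11 cells (2 × 10⁶ cells/well) in RPMI 1640 with 10% FBS, 37 °C, 5% CO₂, used within three months of thawing. Compound exposure was 3 h or 24 h at the indicated concentrations. Cells were lysed in RIPA with protease inhibitors, and BRD2, BRD3 and BRD4 were detected with specific antibodies, with GAPDH as loading control.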

Series [10] relates to Mus musculus. Put plainly: In vivo induction of cereblon/cullin 4A-mediated BRD2 degradation in tumor of SCID mouse xenografted with human RS4:11 cells at 5 mg/kg, iv administered as single dose measured after 24 hrs by Western blot method. The format is functional, organism-based. Put shortly:
as §1

For `CCn1nc(C2CC2)cc1Nc1nc(C(=O)NCCCCCc2cccc3c2CN(C2CCC(=O)NC2=O)C3=O)nc2[nH]c3cc(-c4c(C)noc4C)c(OC)cc3c12` (stereo not given), the Drug metabolism entry in [1] and in series [5] was “Metabolite_Detected” in each case. The outcome in series [2], in [6], in series [7] and in series [10] was Active. Besides, the Activity entry in series [3] was “Non-Toxic”; in series [4], over 90%; in [9] it was “Dose-dependent effect”. Further, the result in series [8] was inactive.
